Experimental data taken from ChEMBL document CHEMBL1151869, “Discovery of novel 3,6-disubstituted 2-pyridinecarboxamide derivatives as GK activators” (Bioorg Med Chem Lett, 2009).
Activity calls are given as the source filed them. The calls are words filed in the database; no cut-off is given here.

Tests used:
Hexokinase-4 = target: T1, Hexokinase-4 (Homo sapiens, UniProt P35557); experiment: Activation of glucokinase
T1 sequence (P35557 whole entry): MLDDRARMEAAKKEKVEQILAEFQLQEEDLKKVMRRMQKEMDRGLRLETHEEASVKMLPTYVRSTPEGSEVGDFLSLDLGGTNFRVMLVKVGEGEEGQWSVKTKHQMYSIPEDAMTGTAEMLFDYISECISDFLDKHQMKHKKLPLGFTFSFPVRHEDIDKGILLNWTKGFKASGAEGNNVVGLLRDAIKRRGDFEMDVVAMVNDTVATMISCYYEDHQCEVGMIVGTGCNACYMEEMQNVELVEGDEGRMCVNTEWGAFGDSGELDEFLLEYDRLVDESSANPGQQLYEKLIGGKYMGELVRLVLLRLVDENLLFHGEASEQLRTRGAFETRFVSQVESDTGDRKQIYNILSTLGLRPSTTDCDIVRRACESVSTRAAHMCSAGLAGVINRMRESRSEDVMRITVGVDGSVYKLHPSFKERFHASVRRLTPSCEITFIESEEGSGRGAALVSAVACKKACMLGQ

[1] = Hepatic availability in rat hepatocytes; format: ADME, cell-based, Hepatocyte
[2] = AUC (0 to infinity) in rat at 1 mg/kg, iv; format: ADME, organism-based; parameters: dose 1 mg/kg, route intravenous, time infinity; conditions: plasma
[3] = AUC (0 to infinity) in rat at 3 mg/kg, po; format: ADME, organism-based; parameters: dose 3 mg/kg, route oral, time infinity; conditions: plasma
[4] = Half life in rat at 1 mg/kg, iv; format: ADME, organism-based; parameters: dose 1 mg/kg, route intravenous; conditions: in vivo
[5] = Oral bioavailability in rat at 3 mg/kg, po; format: ADME, organism-based; conditions: in vivo
[6] = Volume of distribution at steady state in rat at 1 mg/kg, iv; format: ADME, organism-based; parameters: dose 1 mg/kg, route intravenous; conditions: in vivo, read-out: Vdss
Rattus norvegicus [7] = experiment: Reduction in glucose AUC in overnight fasted Wistar rat at 30 mg/kg, po treated after 30 mins of glucose challenge measured after 3.5 hrs by oral glucose tolerance test; format: functional, organism-based; parameters: dose 30 mg/kg
Outline: (§1)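 Nine-week-old male Wistar rats, fasted overnight, given oral dose (30 mpk) or vehicle (0.5% methylcellulose), then an oral glucose challenge (2 g/kg) 30 min later. Blood glucose read just before the challenge and at 30, 60, 90, 120, 150 and 210 min after; AUC taken from the glucose time course.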

Rattus norvegicus [8] = experiment: Reduction in plasma glucose level in overnight fasted Wistar rat at 30 mg/kg, po treated after 30 mins of glucose challenge measured after 1 to 3 hrs by oral glucose tolerance test; format: functional, organism-based; parameters: dose 30 mg/kg; outline: as §1
[9] = Plasma clearance in rat at 1 mg/kg, iv; format: ADME, organism-based; parameters: dose 1 mg/kg, route intravenous

Structure (SMILES)	EC50 (Hexokinase-4) [nM]	Fh [1] [%]	further results
Cc1csc(NC(=O)c2cc(Sc3nncn3C)ccc2Sc2ccc(F)cc2)n1	970	–	–
O=C(Nc1nccs1)c1nc(Sc2nnc[nH]2)ccc1Sc1ccccc1F	57	71	–
O=C(Nc1nccs1)c1nc(Sc2nnc[nH]2)ccc1Sc1ccc(F)cc1	–	100	AUC(0-inf) [2]: 4.9 µM·h; AUC(0-inf) [3]: 3.3 µM·h; half-life [4]: 4 h; bioavailability [5]: 23%; Vd [6]: 0.5 L/kg; Activity (Rattus norvegicus [7]): Active; Activity (Rattus norvegicus [8]): Active; clearance [9]: 8.8 mL/min/kg
O=C(Nc1nccs1)c1nc(Sc2nnc[nH]2)ccc1Sc1ccccc1	38	77	–
O=C(Nc1nccs1)c1nc(Sc2nnc[nH]2)ccc1Sc1cccc(F)c1	40	89	–
Cc1csc(NC(=O)c2nc(Sc3nncn3C)ccc2Sc2ccc(F)cc2)n1	250	–	–

Continued, in another order:

EC50 (Hexokinase-4) [nM]	Structure (SMILES)	Fh [1] [%]	further results
120	Cn1cnnc1Sc1ccc(Sc2ccc(F)cc2)c(C(=O)Nc2nccs2)n1	–	–
120	COc1ccc(Sc2ccc(Sc3nnc[nH]3)nc2C(=O)Nc2nccs2)cc1	35	–
160	COc1cccc(Sc2ccc(Sc3nnc[nH]3)nc2C(=O)Nc2nccs2)c1	–	–
100	Cc1cccc(Sc2ccc(Sc3nnc[nH]3)nc2C(=O)Nc2nccs2)c1	69	–
160	O=C(Nc1nccs1)c1nc(Sc2nnc[nH]2)ccc1Sc1ccc(C(F)(F)F)cc1	–	–
